# Results as given in ChEMBL document CHEMBL4359883, “4(1H)-quinolone derivatives overcome acquired resistance to anti-microtubule agents by targeting the colchicine site of β-tubulin” (Eur J Med Chem, 2019).
# pIC50, pKd: −log10 of the molar value. Active and inactive are the calls of the source. No cut-off for these calls is given here.
# Assays:
# [1] = test system: CCRF-CEM; experiment: Antiproliferative activity against human CCRF-CEM cells assessed as reduction in cell viability after 72 hrs by MTS assay; type: functional, cell-based
# Summary of the method: (§1)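 Cells plated at 2000/well, cultured overnight, then exposed to a range of compound concentrations for 72 h. MTS reagent added for 1–4 h at 37 °C and absorbance read at 490 nm. Cultured in RPMI 1640 or DMEM with 10% heat-inactivated FBS under 5% CO2. Data are the mean of three determinations.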
# [2] = Antiproliferative activity against human KBtax cells assessed as reduction in cell viability after 72 hrs by MTS assay; type: functional, cell-based; summary of the method: as §1
# [3] = molecular target: Tubulin (Sus scrofa) (UniProt P02554+P02550); experiment: Inhibition of porcine tubulin at 5 uM in presence of GTP measured every minute for 1 hr by microplate reader analysis; type: protein assay
# [4] = Toxicity in Balb/c mouse xenografted with human KBtax cells assessed as serum creatinine level at 15 mg/kg, ip administered 3 times per week and measured after 21 days (reference value: 0.22 +/- 0.02 mg/dl); type: organism-based; settings: in vivo, 504 h
# [5] = molecular target: T1, Tubulin alpha (Homo sapiens) (UniProt P0DPH7+P68366+Q71U36+P68363+Q9BQE3+Q6PEY2+A6NHL2+Q9NY65); experiment: Induction of microtubule depolymerization in human NCI-H1975 cells assessed as increase in alpha tubulin soluble form by immunoblot analysis; type: cell-based
# Summary of the method: (§2)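 Lysate spun at 16,000 rpm for 15 min at room temperature. Soluble (monomer) and particulate (polymer) fractions immunoblotted for α-tubulin.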
# [6] = Toxicity in Balb/c mouse xenografted with human KBtax cells assessed as serum AST level at 15 mg/kg, ip administered 3 times per week and measured after 21 days (reference value: 94.2 +/- 12.5 IU/L); type: organism-based; settings: in vivo, 504 h
# [7] = Antitumour activity against human KBtax cells xenografted in Balb/c mouse assessed as reduction in tumour size at 15 mg/kg, ip administered 3 times per week and measured after 21 days (reference value: 1109 +/- 128.3 mm3); type: functional
# [8] = molecular target: T1, Tubulin alpha (Homo sapiens); experiment: Induction of microtubule depolymerization in human CL1-0 cells assessed as increase in alpha tubulin soluble form by immunoblot analysis; type: cell-based; summary of the method: as §2
# [9] = Antiproliferative activity against human CCRF-CEM/VBL cells assessed as reduction in cell viability after 72 hrs by MTS assay; type: functional, cell-based; summary of the method: as §1
# [10] = Toxicity in Balb/c mouse xenografted with human KBtax cells assessed as serum BUN level at 15 mg/kg, ip administered 3 times per week and measured after 21 days (reference value: 17.8 +/-1.1 mg/dl); type: organism-based; settings: in vivo, 504 h
# [11] = Antiproliferative activity against human KB/VCR cells assessed as reduction in cell viability after 72 hrs by MTS assay; type: functional, cell-based; summary of the method: as §1
# [12] = test system: NCI-H1975; experiment: Antiproliferative activity against human NCI-H1975 cells assessed as reduction in cell viability after 72 hrs by MTS assay; type: functional, cell-based; settings: NCI-H1975, 72 h; summary of the method: as §1
# [13] = molecular target: T2, Tubulin (Homo sapiens) (UniProt P68371+Q9H4B7+P0DPH7+P68366+Q13509+Q71U36+P04350+Q3ZCM7+P07437+P68363+Q9BQE3+Q6PEY2+Q13885+Q9BVA1+Q9BUF5); experiment: Binding affinity to tubulin (unknown origin) assessed as increase in Beta-col fragment production at 100 uM after 30 mins by coomassie brilliant blue staining based trypsin proteolysis assay; type: protein-complex assay
# Summary of the method: (§3)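 Tubulin (1 mg/mL) preincubated with 100 µM compound for 30 min at 30 °C in 0.1 M MES, 1 mM MgCl2, 1 mM EGTA, pH 6.9. Trypsin added at 25 µg/mL (1:40 w/w) for 10 min on ice. Fragments resolved on 15% SDS-PAGE, stained with Coomassie and quantified by densitometry.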
# [14] = Selectivity index, ratio of IC50 for human CCRF-CEM/VBL cells to IC50 for human CCRF-CEM cells; type: functional
# [15] = Selectivity index, ratio of IC50 for human KBtax cells to IC50 for human KB cells; type: functional
# [16] = test system: KB; experiment: Antiproliferative activity against human KB cells assessed as reduction in cell viability after 72 hrs by MTS assay; type: functional, cell-based; summary of the method: as §1
# [17] = Selectivity index, ratio of IC50 for human KB/VCR cells to IC50 for human KB cells; type: functional
# [18] = Toxicity in Balb/c mouse xenografted with human NCI-H1975 cells assessed as serum AST level at 8 mg/kg, ip administered 3 times per week for 25 days (reference value: 122 +/- 14.5 IU/L); type: organism-based; settings: in vivo, 600 h
# [19] = Toxicity in Balb/c mouse xenografted with human NCI-H1975 cells assessed as serum ALT level at 8 mg/kg, ip administered 3 times per week for 25 days (reference value: 36.6 +/- 5.9 IU/L); type: organism-based; settings: in vivo, 600 h
# [20] = Toxicity in Balb/c mouse xenografted with human NCI-H1975 cells assessed as serum creatinine level at 8 mg/kg, ip administered 3 times per week for 25 days (reference value: 0.14 +/- 0.02 mg/dl); type: organism-based; settings: in vivo, 600 h
# [21] = Cell cycle arrest in human NHFB cells assessed as effect on cell population at G2/M phase at 40 to 80 nM after 24 hrs by propidium iodide-staining based flow cytometry; type: ADME; settings: 0.08 µM
# Summary of the method: (§4)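 Cells treated for 24 h, then trypsinized and fixed overnight in ice-cold 70% ethanol. Stained for 30 min with propidium iodide (10 µg/mL) plus RNase (20 µg/mL), and DNA content measured by flow cytometry. Mean ± SD.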
# [22] = Toxicity in Balb/c mouse xenografted with human NCI-H1975 cells assessed as serum BUN level at 8 mg/kg, ip administered 3 times per week for 25 days (reference value: 18.5 +/- 1.6 mg/dl); type: organism-based; settings: in vivo, 600 h
# [23] = molecular target: Tubulin; experiment: Binding affinity to tubulin (unknown origin) assessed as dissociation constant by SPR analysis; type: protein-complex assay, Homo sapiens
# Summary of the method: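 Biotin-tubulin (50 µg/mL) captured on a streptavidin chip to about 3,000 RU, with remaining sites blocked by biocytin and a free flow cell as reference. Compound injected at different concentrations in HBS-EP+ (pH 7.4) at 25 °C. KD obtained from steady-state fitting.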
# [24] = Induction of apoptosis in human NHFB cells assessed as cytochrome c release at 40 to 80 nM after 24 hrs by immunoblotting analysis; type: cell-based; settings: 0.08 µM
# [25] = Toxicity in Balb/c mouse xenografted with human NCI-H1975 cells assessed as serum ALT level at 4 mg/kg, ip administered 3 times per week for 25 days (reference value: 36.6 +/- 5.9 IU/L); type: organism-based; settings: in vivo, 600 h
# [26] = Induction of apoptosis in human NHFB cells assessed as PARP cleavage at 40 nM after 24 to 72 hrs by immunoblotting analysis; type: cell-based; settings: 0.04 µM
# [27] = Toxicity in Balb/c mouse xenografted with human NCI-H1975 cells assessed as serum creatinine level at 4 mg/kg, ip administered 3 times per week for 25 days (reference value: 0.14 +/- 0.02 mg/dl); type: organism-based; settings: in vivo, 600 h
# [28] = Toxicity in Balb/c mouse xenografted with human NCI-H1975 cells assessed as serum BUN level at 4 mg/kg, ip administered 3 times per week for 25 days (reference value: 18.5 +/- 1.6 mg/dl); type: organism-based; settings: in vivo, 600 h
# [29] = Toxicity in Balb/c mouse xenografted with human NCI-H1975 cells assessed as effect on body mass at 4 to 8 mg/kg, ip administered 3 times per week for 25 days; type: organism-based; settings: in vivo, 600 h
# Summary of the method: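 H1975 cells (2 × 10^6) injected subcutaneously into right flank of 6-week-old BALB/c nude mice; established tumors treated intraperitoneally with 4 or 8 mg/kg compound in DMSO, or DMSO, three times a week for 25 days (n = 6 per group). Body mass recorded before each injection.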
# [30] = Cell cycle arrest in human NHFB cells assessed as effect on cell population at sub-G1 phase at 40 to 80 nM after 24 hrs by propidium iodide-staining based flow cytometry; type: ADME; settings: 0.08 µM; summary of the method: as §4
# [31] = Induction of apoptosis in human NHFB cells assessed as cleaved caspase 3 expression at 40 nM after 24 to 72 hrs by immunoblotting analysis; type: cell-based; settings: 0.04 µM
# [32] = Toxicity in Balb/c mouse xenografted with human NCI-H1975 cells assessed as serum AST level at 4 mg/kg, ip administered 3 times per week for 25 days (reference value: 122 +/- 14.5 IU/L); type: organism-based; settings: in vivo, 600 h
# [33] = molecular target: T2, Tubulin (Homo sapiens); experiment: Binding affinity to tubulin (unknown origin) assessed as reduction in alpha-C fragment production at 100 uM after 30 mins by coomassie brilliant blue staining based trypsin proteolysis assay; type: protein-complex assay; summary of the method: as §3
# [34] = molecular target: T2, Tubulin (Homo sapiens); experiment: Binding affinity to tubulin (unknown origin) assessed as reduction in alpha-N fragment production at 100 uM after 30 mins by coomassie brilliant blue staining based trypsin proteolysis assay; type: protein-complex assay; summary of the method: as §3
# [35] = molecular target: T2, Tubulin (Homo sapiens); experiment: Binding affinity to tubulin (unknown origin) assessed as reduction in Beta-colfragment production at 100 uM after 30 mins by coomassie brilliant blue staining based trypsin proteolysis assay; type: protein-complex assay; summary of the method: as §3
# Tubulin (Sus scrofa), sequence (P02550 whole entry, looked up): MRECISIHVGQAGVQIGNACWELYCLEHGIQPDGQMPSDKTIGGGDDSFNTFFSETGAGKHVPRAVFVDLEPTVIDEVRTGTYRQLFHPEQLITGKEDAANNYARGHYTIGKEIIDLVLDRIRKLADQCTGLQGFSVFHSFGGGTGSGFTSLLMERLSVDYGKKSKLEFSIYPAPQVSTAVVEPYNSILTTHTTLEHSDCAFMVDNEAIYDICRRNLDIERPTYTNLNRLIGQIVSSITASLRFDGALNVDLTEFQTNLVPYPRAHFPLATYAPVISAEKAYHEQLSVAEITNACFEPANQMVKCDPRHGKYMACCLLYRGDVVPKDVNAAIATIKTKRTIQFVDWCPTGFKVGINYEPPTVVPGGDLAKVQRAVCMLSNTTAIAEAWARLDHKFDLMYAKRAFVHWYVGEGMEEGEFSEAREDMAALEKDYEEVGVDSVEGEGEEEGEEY
# Tubulin (Sus scrofa), sequence (P02554 whole entry, looked up): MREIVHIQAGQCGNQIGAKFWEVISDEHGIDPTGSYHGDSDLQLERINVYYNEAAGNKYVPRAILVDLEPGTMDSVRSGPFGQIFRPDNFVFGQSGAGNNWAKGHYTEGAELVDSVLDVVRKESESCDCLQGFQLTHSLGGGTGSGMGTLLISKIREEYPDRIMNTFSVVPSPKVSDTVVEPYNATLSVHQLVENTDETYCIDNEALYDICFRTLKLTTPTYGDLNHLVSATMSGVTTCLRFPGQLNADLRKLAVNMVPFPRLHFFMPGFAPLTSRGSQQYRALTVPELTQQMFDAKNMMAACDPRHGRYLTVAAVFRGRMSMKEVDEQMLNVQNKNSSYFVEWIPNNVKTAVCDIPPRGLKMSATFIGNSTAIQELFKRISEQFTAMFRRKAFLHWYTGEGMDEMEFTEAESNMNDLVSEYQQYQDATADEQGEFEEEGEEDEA
structure (smiles),measurement,setting,value
CC(=O)O[C@H]1C(=O)[C@@]2(C)[C@H]([C@H](OC(=O)c3ccccc3)[C@]3(O)C[C@H](OC(=O)[C@H](O)[C@@H](NC(=O)c4ccccc4)c4ccccc4)C(C)=C1C3(C)C)[C@]1(OC(C)=O)CO[C@@H]1C[C@@H]2O [PACLITAXEL],pIC50,[1],8.40
same,pIC50,[2],7.00
same,tubulin inhibition call (active/not active),[3],inactive
same,Activity,[4],0.16 mg/dL
same,Activity,[5],inactive
same,Activity,[6],102.8 IU/L
same,Activity,[7],868.7 mm3
same,Activity,[8],inactive
same,pIC50,[9],6.07
same,Activity,[10],19 mg/dL
same,pIC50,[11],6.15
COC(=O)c1ccc2[nH]c(-c3ccccc3)cc(=O)c2c1,pIC50,[12],6.68
CCNC(=O)c1ccc2[nH]c(-c3ccccc3)cc(=O)c2c1,pIC50,[12],5.43
COC(=O)Nc1nc2cc(C(=O)c3cccs3)ccc2[nH]1,tubulin inhibition call (active/not active),[3],Active
same,Activity,[13],Active
same,Activity,[5],Active
same,Activity,[8],Active
CCOC(=O)c1ccc2[nH]c(-c3cccc(OC)c3)cc(=O)c2c1,pIC50,[12],7.36
CCOCc1ccc2[nH]c(-c3ccccc3)cc(=O)c2c1,pIC50,[12],6.09
CCOC(=O)c1ccc2[nH]c(-c3ccc(F)cc3)cc(=O)c2c1,pIC50,[12],5.68
C/C(=C\c1csc(C)n1)[C@@H]1C[C@@H]2O[C@]2(C)CCC[C@H](C)[C@H](O)[C@@H](C)C(=O)C(C)(C)[C@@H](O)CC(=O)N1 [IXABEPILONE],pIC50,[1],8.52
same,pIC50,[2],7.46
same,Ratio IC50,[14],50
same,Ratio IC50,[15],4.3
same,pIC50,[9],6.82
same,pIC50,[16],8.10
same,Ratio IC50,[17],24
same,pIC50,[11],6.71
CCOC(=O)c1ccc2[nH]c(-c3cccc(C(F)(F)F)c3)cc(=O)c2c1,pIC50,[12],6.11
CC(C)OC(=O)c1ccc2[nH]c(-c3ccccc3)cc(=O)c2c1,pIC50,[12],7.32
CCOC(=O)c1ccc2[nH]c(-c3ccccc3)cc(=O)c2c1,Activity,[18],170.8 IU/L
same,Activity,[19],54.2 IU/L
same,Activity,[20],0.17 mg/dL
same,Activity,[21],Non-Toxic
same,Activity,[22],20.9 mg/dL
same,pKd,[23],4.86
same,Activity,[24],Non-Toxic
same,Activity,[25],40.8 IU/L
same,Activity,[26],Non-Toxic
same,Activity,[27],0.26 mg/dL
same,Activity,[28],23.2 mg/dL
same,Activity,[29],Non-Toxic
same,Activity,[30],Non-Toxic
same,Activity,[31],Non-Toxic
same,Activity,[32],138.7 IU/L
CCOC(=O)c1ccc2[nH]c(-c3ccc(Br)cc3)cc(=O)c2c1,pIC50,[12],5.35
CC[C@]1(O)C[C@H]2CN(CCc3c([nH]c4ccccc34)[C@@](C(=O)OC)(c3cc4c(cc3OC)N(C=O)[C@H]3[C@@](O)(C(=O)OC)[C@H](OC(C)=O)[C@]5(CC)C=CCN6CC[C@]43[C@@H]65)C2)C1 [VINCRISTINE],pIC50,[1],8.52
same,pIC50,[2],7.31
same,tubulin inhibition call (active/not active),[3],Active
same,Activity,[33],Active
same,Activity,[34],Active
same,Ratio IC50,[14],440
same,Ratio IC50,[15],9.8
same,pIC50,[9],5.88
same,pIC50,[16],8.30
same,Activity,[35],Active
same,Ratio IC50,[17],163
same,pIC50,[11],6.09
CCOC(=O)c1ccc2[nH]c(-c3ccc(O)cc3)cc(=O)c2c1,pIC50,[12],6.32
CCOC(=O)c1ccc2[nH]c(-c3cccc(O)c3)cc(=O)c2c1,pIC50,[12],5.71
O=C(O)c1ccc2[nH]c(-c3ccccc3)cc(=O)c2c1,pIC50,[12],< 5.30
CCOC(=O)c1ccc2[nH]c(-c3ccc(OC)cc3)cc(=O)c2c1,pIC50,[12],5.66
